# Measured values from ChEMBL document CHEMBL2401617, “Synthesis and biological evaluation of some novel thiazole compounds as potential anti-inflammatory agents” (2013).
# Tests used:
# Format in all cases: functional
# [1] = system: Serratia marcescens; assay: Antibacterial activity against Serratia marcescens IMRU 70 assessed as growth inhibition after 24 hrs by Kirby-Bauer disc diffusion method relative to ampicillin; set-up: concentration or dose not given beside the values
# How it was run: (§1)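 Modified Kirby-Bauer disc diffusion on Mueller-Hinton agar spread with broth culture at about 10^8 cells/ml. Blank 8.0 mm paper discs were impregnated with test solution. Ampicillin discs at the same concentration and solvent served as positive control, and solvent discs as negative control. Plates were incubated at 35–37 °C, and inhibition-zone diameter (mm) was read at 24 h by caliper. % activity index = zone relative to ampicillin.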
# [2] = system: Proteus mirabilis; assay: Antibacterial activity against Proteus mirabilis NCTC 289 assessed as growth inhibition after 24 hrs by Kirby-Bauer disc diffusion method relative to ampicillin; set-up: concentration or dose not given beside the values; how it was run: as §1
# [3] = system: Bacillus cereus; assay: Antibacterial activity against Bacillus cereus NCTC 14579 assessed as growth inhibition after 24 hrs by Kirby-Bauer disc diffusion method relative to ampicillin; how it was run: as §1
# [4] = system: Staphylococcus aureus; assay: Antibacterial activity against Staphylococcus aureus NCTC 7447 assessed as growth inhibition after 24 hrs by Kirby-Bauer disc diffusion method relative to ampicillin; set-up: concentration or dose not given beside the values; how it was run: as §1
# [5] = system: Serratia marcescens; assay: Antibacterial activity against Serratia marcescens IMRU 70 assessed as growth inhibition after 24 hrs by Kirby-Bauer disc diffusion method; how it was run: as §1
# [6] = system: Proteus mirabilis; assay: Antibacterial activity against Proteus mirabilis NCTC 289 assessed as growth inhibition after 24 hrs by Kirby-Bauer disc diffusion method; how it was run: as §1
# [7] = system: Bacillus cereus; assay: Antibacterial activity against Bacillus cereus NCTC 14579 assessed as growth inhibition after 24 hrs by Kirby-Bauer disc diffusion method; how it was run: as §1
# [8] = system: Staphylococcus aureus; assay: Antibacterial activity against Staphylococcus aureus NCTC 7447 assessed as growth inhibition after 24 hrs by Kirby-Bauer disc diffusion method; how it was run: as §1
# [9] = system: Rattus norvegicus; assay: Antiinflammatory activity in albino Wistar rat assessed as inhibition of carrageenan-induced paw oedema at 50 mg/kg, po administered 1 hr prior to carrageenan challenge measured at 4 hrs by plethysmometeric analysis relative to control
# How it was run: (§2)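 Albino Wistar rats of either sex (130–150 g), 6 per group, fasted 12 h with water ad libitum. Test compounds were given orally at 50 mg/kg as DMSO solution; controls received 1 ml 20% v/v DMSO. One hour later, 0.1 ml 1% w/v carrageenan in 0.9% saline was injected into the left hind paw plantar region. Plethysmometer volume was read at 0 and 1–4 h. % inhibition = [1 − (Vt/Vc)] × 100.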
# [10] = system: Rattus norvegicus; assay: Antiinflammatory activity in albino Wistar rat assessed as inhibition of carrageenan-induced paw oedema at 50 mg/kg, po administered 1 hr prior to carrageenan challenge measured at 3 hrs by plethysmometeric analysis relative to control; how it was run: as §2
# [11] = system: Rattus norvegicus; assay: Antiinflammatory activity in albino Wistar rat assessed as inhibition of carrageenan-induced paw oedema at 50 mg/kg, po administered 1 hr prior to carrageenan challenge measured at 2 hrs by plethysmometeric analysis relative to control; how it was run: as §2
# [12] = system: Rattus norvegicus; assay: Antiinflammatory activity in albino Wistar rat assessed as inhibition of carrageenan-induced paw oedema at 50 mg/kg, po administered 1 hr prior to carrageenan challenge measured at 1 hr post carrageenan challenge by plethysmometeric analysis relative to control; how it was run: as §2
# [13] = system: Staphylococcus aureus; assay: Antibacterial activity against Staphylococcus aureus NCTC 7447 assessed as growth inhibition by disc diffusion method
Structure (SMILES),Activity_index [1],Activity_index [2],Activity_index [3],Activity_index [4],diameter of the inhibition zone (DIZ) [5],diameter of the inhibition zone (DIZ) [6],diameter of the inhibition zone (DIZ) [7],diameter of the inhibition zone (DIZ) [8],inhibition in vivo at 50 mg/kg [9],inhibition in vivo at 50 mg/kg [10],inhibition in vivo at 50 mg/kg [11],inhibition in vivo at 50 mg/kg [12],MIC [13]
C/C(=N\NC1=NC(=N)CS1)c1ccc(N2CCOCC2)cc1,15.72%,9.52%,17.39%,20.83%,3 mm,2 mm,4 mm,5 mm,–,–,–,–,–
Nc1nc(-c2ccc(N3CCOCC3)cc2)cs1,15.72%,9.52%,17.39%,20.83%,3 mm,2 mm,4 mm,5 mm,86.8%,75.3%,31.7%,-17%,–
C/C(=N\NC1=NC(=O)C(C)S1)c1ccc(N2CCOCC2)cc1 (centres undefined),10.52%,9.52%,21.74%,20.83%,2 mm,2 mm,5 mm,5 mm,–,–,–,–,–
C/C(=N/NC(=O)/C(C#N)=C1/SC=C(c2ccccc2)N1c1ccccc1)c1ccc(N2CCOCC2)cc1,15.72%,9.52%,17.39%,20.83%,3 mm,2 mm,4 mm,5 mm,–,–,–,–,–
CC1=C(O)N(c2ccccc2)/C(=C(/C#N)C(=O)N/N=C(/C)c2ccc(N3CCOCC3)cc2)S1,15.72%,14.28%,13.04%,20.83%,3 mm,3 mm,3 mm,5 mm,–,–,–,–,–
C/C(=N\N=C1/N=C2OC(=O)C=C2S1)c1ccc(N2CCOCC2)cc1,15.72%,9.52%,17.39%,20.83%,3 mm,2 mm,4 mm,5 mm,85%,75.7%,50.6%,23.3%,–
C/C(=N/c1nc(-c2ccccc2)cs1)c1ccc(N2CCOCC2)cc1,15.72%,14.28%,17.39%,20.83%,2 mm,3 mm,4 mm,5 mm,81.6%,59.8%,22.9%,27.2%,–
C/C(=N\Nc1nc(-c2ccccc2)cs1)c1ccc(N2CCOCC2)cc1,15.72%,14.28%,17.39%,16.67%,2 mm,3 mm,4 mm,4 mm,79.1%,62.2%,35%,-1.6%,–
C/C(=N/NC(=O)c1sc(=S)n(-c2ccccc2)c1N)c1ccc(N2CCOCC2)cc1,15.72%,9.52%,13.04%,16.67%,2 mm,2 mm,3 mm,4 mm,–,–,–,–,–
Cc1ccc(/C=N/c2nc(-c3ccc(N4CCOCC4)cc3)cs2)cc1,15.72%,9.52%,17.39%,16.67%,3 mm,2 mm,4 mm,4 mm,–,–,–,–,–
CC1(C)S[C@@H]2[C@H](NC(=O)[C@H](N)c3ccccc3)C(=O)N2[C@H]1C(=O)O [AMPICILLIN],–,–,–,–,21 mm,21 mm,23 mm,24 mm,–,–,–,–,–
C/C(=N\NC1=NCC(=O)S1)c1ccc(N2CCOCC2)cc1,15.72%,9.52%,16.67%,20.83%,3 mm,2 mm,4 mm,5 mm,78.2%,63.4%,28.6%,29.5%,–
C/C(=N\NC1=NC(=O)CS1)c1ccc(N2CCOCC2)cc1,15.72%,14.28%,17.39%,16.67%,3 mm,3 mm,4 mm,4 mm,35.7%,29%,-8%,-58.6%,–
C/C(=N\Nc1nc(C)cs1)c1ccc(N2CCOCC2)cc1,15.72%,9.52%,13.04%,20.83%,2 mm,2 mm,3 mm,5 mm,–,–,–,–,–
C/C(=N/NC(=O)c1sc(=S)n(-c2ccc3ccccc3c2)c1N)c1ccc(N2CCOCC2)cc1,15.72%,9.52%,13.04%,20.83%,2 mm,2 mm,3 mm,5 mm,–,–,–,–,–
CC(=O)N(C(C)=O)c1nc(-c2ccc(N3CCOCC3)cc2)cs1,15.72%,14.28%,17.39%,20.83%,2 mm,3 mm,4 mm,5 mm,–,–,–,–,–
C/C(=N\NC(=O)CC#N)c1ccc(N2CCOCC2)cc1,15.72%,14.28%,17.39%,75%,2 mm,3 mm,4 mm,18 mm,–,–,–,–,40 µg/mL
C/C(=N\N=C(\N)S)c1ccc(N2CCOCC2)cc1,15.72%,9.52%,17.39%,16.67%,3 mm,2 mm,4 mm,4 mm,83.6%,55.7%,23%,-35%,–
